Legend:
Egl nine homolog 1 = Egl nine homolog 1 (Homo sapiens, UniProt Q9GZT9); test: Inhibition of recombinant human PHD2 (181 to 426 residues) using DLDLEMLAPYIPMDDDFQL peptide as substrate preincubated for 15 mins followed by substrate addition and measured after 15 mins by Q-TOF mass spectrometric analysis
How it was run: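 Catalytic domain tPHD2 181–426 at 150 nM final in 50 mM Tris.Cl pH 7.5, 50 mM NaCl, with 0.5% DMSO. Substrate is CODD peptide (C-terminal amide). Enzyme equilibrated with compound for 15 min, then substrate with 2-oxoglutarate added and reacted for 15 min. Hydroxylated product measured by C4 SPE-MS. 11-point 3-fold titrations, normalised to no-enzyme control, IC50 by non-linear regression.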

SH-SY5Y [1] = test: Neuroprotective activity against H2O2-induced oxidative stress in human SH-SY5Y cells assessed as reduction in rate of cell death pretreated for 2 hrs followed by H2O2 challenge by phase contrast microscopic analysis; type: functional, cell-based
How it was run: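 SH-SY5Y cells pretreated with compound for 2 h (3–10 or 10–50 µM), then given 50 µM H2O2. Dead cells counted manually on phase-contrast images. Mean ± SEM from 4 separate cultures, one-way ANOVA with Dunnett's test.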

SH-SY5Y [2] = test: Cytotoxicity against human SH-SY5Y cells assessed as reduction in cell viability at 100 uM incubated for 24 hrs by MTT assay; type: cell-based
How it was run: (§1)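 SH-SY5Y neuroblastoma cells, undifferentiated, grown in DMEM/F12 (43.5% each) with 10% FBS, pyruvate and glutaMAX at 37 C, 5% CO2. Cells harvested at 85–95% confluence and seeded for MTT, treated over 1–100 µM. MTT (0.1 mg/mL) added for 3 h at 37 C. Formazan dissolved in DMSO and read at 570 nm. Normalised to MEM vehicle (100%) and 0.25% triton X-100 (0%) controls.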

SH-SY5Y [3] = test: Cytotoxicity against human SH-SY5Y cells assessed as reduction in cell viability upto 100 uM incubated for 24 hrs by MTT assay; type: cell-based; how it was run: as §1

Egl nine homolog 1, sequence (Q9GZT9 whole entry, the tested form may be a part): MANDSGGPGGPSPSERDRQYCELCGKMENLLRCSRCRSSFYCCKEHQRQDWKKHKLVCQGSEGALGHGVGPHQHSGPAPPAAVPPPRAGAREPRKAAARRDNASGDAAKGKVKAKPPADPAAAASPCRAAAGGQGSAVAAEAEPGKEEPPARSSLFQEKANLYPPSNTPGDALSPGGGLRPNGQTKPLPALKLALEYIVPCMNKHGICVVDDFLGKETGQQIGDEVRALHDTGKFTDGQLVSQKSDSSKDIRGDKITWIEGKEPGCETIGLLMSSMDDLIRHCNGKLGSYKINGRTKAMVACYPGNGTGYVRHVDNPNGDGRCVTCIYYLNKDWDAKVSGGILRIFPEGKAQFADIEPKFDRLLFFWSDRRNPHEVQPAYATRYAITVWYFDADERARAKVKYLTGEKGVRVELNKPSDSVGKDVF

Compound | IC50 (Egl nine homolog 1) | further results
O=C(O)c1cccc(NS(=O)(=O)c2cccc3cccnc23)c1 | > 100 µM | –
COCc1cc(O)nc(Nc2nc(C)c3ccc(C)cc3n2)n1 | > 100 µM | –
Cn1nc(C(=O)Nc2ccccc2Cl)cc1C(=O)O | > 100 µM | –
O=C(Nc1ccccc1-c1nc2ccccc2c(=O)o1)C(F)(F)F | > 100 µM | –
Cc1c(Br)c(C(=O)Nc2ccc(Cl)cc2C(F)(F)F)nn1C | > 100 µM | –
COC(=O)c1c(NC(=O)C2C(C(=O)O)[C@@H]3C=C[C@H]2CC3)sc(C)c1C (stereo partly specified) | 77.7 µM | –
Cc1cc(NC(=O)c2nn(C)c(C)c2[N+](=O)[O-])no1 | > 100 µM | –
CSCCC(CO)NC(=O)Cn1nc(-n2nc(C)cc2C)ccc1=O (stereo unspecified) | > 100 µM | –
Cc1ccc(-n2nc3c(SCC(=O)O)nnc(C)c3c2C)cc1 | 26 µM | Activity (SH-SY5Y [1]): Dose-Dependent Effect; Activity (SH-SY5Y [2]): Toxic
O=C(CCn1cnnn1)N1CCC(O)(c2cccc(C(F)(F)F)c2)CC1 | > 100 µM | –
CC(C)c1nc2cc(NC(=O)CCn3cnnn3)ccc2n1C | > 100 µM | –
COc1cccc(NC(=O)COc2ccccc2P(=O)(O)O)c1 | > 100 µM | –
Cc1nc(Sc2ncccc2C(=O)O)n[nH]1 | 4.09 µM | Activity (SH-SY5Y [1]): Dose-Dependent Effect; Activity (SH-SY5Y [3]): Non-Toxic
O=C(O)CCCN1C(=O)[C@@H]2[C@H](C1=O)[C@H]1C=C[C@@H]2C1 | > 100 µM | –
O=S(=O)(Nc1cc(C(F)(F)F)ccc1Cl)c1cccc2cccnc12 | > 100 µM | –
O=C1c2ccc3c4c(ccc(c24)C(=O)N1NC(=O)C(F)(F)F)CC3 | > 100 µM | –
C=CCN(CC=C)Cc1c(C)nc2ccccc2c1O | > 100 µM | –
